≈ marks a conversion by molar mass, not a printed value.
What was measured:
[1] = Solubility measured in 10% solution in EtOH.; assay type: physicochemical; conditions: read-out: S
In short: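 Solubility determined in 10% solutol in ethanol.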

[2] = molecular target: T1, Cyclin-dependent kinase 4/cyclin D1 (Homo sapiens, UniProt P11802); test: Inhibition of Cyclin D1-cyclin-dependent kinase 4.; assay type: protein-complex assay
In short: (§1)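 Cyclin D1/CDK4 enzyme inhibition determined by measuring phosphorylation of Rb protein; staurosporine included as standard; IC50 derived.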

HCT-116 [3] = test: Antiproliferative activity against HCT116 (human colon carcinoma) cell line.; assay type: functional, cell-based
[4] = molecular target: Cyclin-dependent kinase 4 (Homo sapiens) (UniProt P11802); test: Inhibition of CDK4-specific Rb-S780 phosphorylation of HCT116 cells at 2xIC50 for 24 hr; assay type: functional, cell-based; conditions: HCT-116
In short: (§2)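 HCT-116 colon carcinoma cells treated 24 h with compound at 1× and 2× its antiproliferation IC50; Rb phosphorylation at Ser780 measured by Western blot with phospho-specific antibody; value expressed as % pRb inhibition.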

[5] = molecular target: Cyclin-dependent kinase 4 (Homo sapiens) (UniProt P11802); test: Inhibition of CDK4-specific Rb-S780 phosphorylation of HCT116 cells at 1xIC50 for 24 hr; assay type: functional, cell-based; conditions: HCT-116; in short: as §2
HCT-116 [6] = test: G1 cell cycle arrest (fold increase over control) in HCT116 cells at 3*IC50; assay type: functional, Homo sapiens
In short: (§3)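 HCT-116 cells exposed to compound for 24 h, then analysed by flow cytometry; G1 arrest expressed as fold increase of G1 population over untreated control.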

HCT-116 [7] = test: G1 cell cycle arrest (fold increase over control) in HCT116 cells at IC50; assay type: functional, Homo sapiens; in short: as §3
NCI-H460 = test: Antiproliferative activity against NCIH-460 (human lung) cell line.; assay type: functional, cell-based
[8] = molecular target: cAMP-dependent protein kinase (PKA) (Homo sapiens, UniProt P22694+P17612+P22612); test: Inhibition of protein kinase A mediated histone phosphorylation; assay type: protein assay
In short: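 PKA enzyme assay measuring phosphorylation of histone substrate; staurosporine used as standard; IC50 reported.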

[9] = molecular target: Cyclin-dependent kinase 2/cyclin E (Homo sapiens, UniProt P24941); test: Inhibition of Cyclin E-cyclin-dependent kinase 2 mediated RbING-phosphorylation; assay type: protein-complex assay
In short: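 Cyclin E/CDK2 enzyme assay following substrate phosphorylation, with Rb^ING as substrate; staurosporine run as standard; IC50 reported.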

[10] = molecular target: T1, Cyclin-dependent kinase 4/cyclin D1; test: Inhibition of Cyclin D1-cyclin-dependent kinase 4 mediated Rb21-phosphorylation; assay type: protein-complex assay; conditions: in the assay text read “RbING-phosphorylation” for “Rb21-phosphorylation”; in short: as §1

T1 sequence (P11802 whole entry): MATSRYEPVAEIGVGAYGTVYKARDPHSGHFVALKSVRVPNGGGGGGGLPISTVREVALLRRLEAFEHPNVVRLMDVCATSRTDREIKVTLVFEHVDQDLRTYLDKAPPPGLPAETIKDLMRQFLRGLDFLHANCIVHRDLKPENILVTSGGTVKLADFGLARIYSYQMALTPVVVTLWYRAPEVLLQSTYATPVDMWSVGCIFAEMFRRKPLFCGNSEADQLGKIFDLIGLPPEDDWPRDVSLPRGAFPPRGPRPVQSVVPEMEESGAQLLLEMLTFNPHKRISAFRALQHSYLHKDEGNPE
T1 sequence (P24385 whole entry, further chain): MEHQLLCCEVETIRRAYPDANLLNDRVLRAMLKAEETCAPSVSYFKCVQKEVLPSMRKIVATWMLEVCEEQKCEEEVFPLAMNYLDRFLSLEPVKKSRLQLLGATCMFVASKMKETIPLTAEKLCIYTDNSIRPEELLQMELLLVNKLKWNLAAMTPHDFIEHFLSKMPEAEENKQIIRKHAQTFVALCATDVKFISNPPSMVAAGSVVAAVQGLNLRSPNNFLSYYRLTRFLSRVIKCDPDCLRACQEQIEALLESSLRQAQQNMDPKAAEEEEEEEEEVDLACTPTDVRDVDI
Cyclin-dependent kinase 4 (Homo sapiens), sequence (P11802 whole entry): as the sequence (P11802 whole entry) above

| Structure (SMILES) | solubility [1] [µg/mL] | IC50 [2] [nM] | IC50 (HCT-116 [3]) [nM] | inhibition [4] [%] | inhibition [5] [%] | Fold increase (HCT-116 [6]) | Fold increase (HCT-116 [7]) | IC50 (NCI-H460) [nM] | IC50 [8] [nM] | IC50 [9] [nM] | IC50 [10] [nM] |
| --- | --- | --- | --- | --- | --- | --- | --- | --- | --- | --- | --- |
| O=C1NC(=O)c2c1c1c3ccccc3[nH]c1c1c2c2cccc3c2n1CC(CO)CC3 (stereo not given) | 1070 (≈ 2610 µM) | 126 | 540 | 85 | 71 | 1.9 | 1.8 | 330 | – | – | – |
| O=C1NC(=O)c2c1c1c3ccccc3[nH]c1c1c2c2cccc3c2n1CCC3CO (stereo not given) | – | 31 | 370 | 23 | 0 | 1.44 | 1.17 | 540 | > 2000 | – | – |
| O=C1NC(=O)c2c1c1c3ccccc3[nH]c1c1c2c2cccc3c2n1C(CO)CC3 (stereo not given) | 570 (≈ 1440 µM) | 18 | 920 | 65 | 53 | 1.51 | 1.32 | 820 | 858 | 219 | – |
| COC(=O)CC(NCC1Cc2cccc3c(C4=C(c5c[nH]c6cc(F)ccc56)C(=O)NC4=O)cn(c23)C1)C(=O)OC (stereo not given) | – | 671 | > 10000 | – | – | – | – | > 10000 | – | – | – |
| CN(C)CC1Cc2cccc3c(C4=C(c5c[nH]c6ccccc56)C(=O)NC4=O)cn(c23)C1 (stereo not given) | – | 898 | 770 | – | – | 1.17 | 1 | 4750 | – | – | – |
| O=C1NC(=O)c2c1c1c3ccc(C(F)(F)F)cc3[nH]c1c1c2c2cccc3c2n1CC(CO)C3 (stereo not given) | 4810 (≈ 10400 µM) | 23 | 1250 | – | – | 1.47 | 1.34 | 690 | > 2000 | – | – |
| Cn1ccc2ccc3c(c4c(c5c6cccc7c6n(c35)CC(CO)C7)C(=O)NC4=O)c21 (stereo not given) | – | 84 | 680 | – | – | 2.25 | 1.13 | 210 | – | 650 | – |
| O=C1NC(=O)c2c1c1c3ccc(F)cc3[nH]c1c1c2c2cccc3c2n1C(CO)CC3 (stereo not given) | 620 (≈ 1500 µM) | 2 | 820 | – | – | 2.12 | 1.7 | 260 | 3020 | 79 | – |
| O=C1NC(=O)c2c1c1c3ccc(Br)cc3[nH]c1c1c2c2cccc3c2n1CC(CO)C3 (stereo not given) | 830 (≈ 1750 µM) | 10 | 500 | 74 | 56 | – | 1.6 | 360 | > 2000 | > 2000 | – |
| O=C1NC(=O)c2c1c1c3ccccc3ccc1c1c2c2cccc3c2n1CC(CO)C3 (stereo not given) | – | 72 | 940 | – | – | 1.64 | 1.14 | 740 | > 2000 | > 2000 | – |
| O=C1NC(=O)c2c1c1c3ccccc3ccc1c1c2c2cccc3c2n1C(CO)CC3 (stereo not given) | 2780 (≈ 6840 µM) | 175 | 1120 | – | – | 1.32 | 1.17 | 540 | > 2000 | – | – |
| O=C1NC(=O)c2c1c1c3ccccc3ccc1c1c2c2cccc3c2n1CCC3CO (stereo not given) | – | 210 | 1250 | – | – | 1.3 | 1.2 | 1720 | > 2000 | – | – |
| NC(=O)[C@@H]1CCCN1CC1Cc2cccc3c(C4=C(c5c[nH]c6cc(F)ccc56)C(=O)NC4=O)cn(c23)C1 (stereo not given in full) | – | – | > 10000 | – | – | – | – | > 10000 | – | – | > 2000 |
| O=C1NC(=O)c2c1c1c3ccc(F)cc3[nH]c1c1c2c2cccc3c2n1CC(CO)C3 (stereo not given) | 890 (≈ 2150 µM) | 22 | 360 | 53 | 25 | 2.32 | 1.67 | 430 | > 2000 | 141 | – |
| O=C1NC(=O)c2c1c1c3ccccc3[nH]c1c1c2c2cccc3c2n1CC(CO)C3 (stereo not given) | 120 (≈ 303 µM) | 71 | 910 | 55 | 21 | 1.95 | 2.04 | 960 | > 2000 | 217 | – |
| COc1ccc2c(c1)[nH]c1c2c2c(c3c4cccc5c4n(c13)CC(CO)C5)C(=O)NC2=O (stereo not given) | 490 (≈ 1150 µM) | 15 | 1830 | 77 | 69 | 2 | 1.8 | 1960 | > 2000 | 284 | – |
| CNCC1Cc2cccc3c(C4=C(c5c[nH]c6cc(F)ccc56)C(=O)NC4=O)cn(c23)C1.Cl (stereo not given) | – | 8 | 1730 | – | – | – | – | 5150 | 383 | – | – |
| O=C1NC(=O)C(c2cn3c4c(cccc24)CC(CCl)C3)=C1c1c[nH]c2cc(F)ccc12 (stereo not given) | – | 64 | 3270 | – | – | – | – | 5650 | > 20000 | – | – |

— ChEMBL document CHEMBL1149211, “Synthesis of 1,7-annulated indoles and their applications in the studies of cyclin dependent kinase inhibitors” (Bioorg Med Chem Lett, 2004)
